Hits are enriched below; roughly 2.2% of the tested compounds scored in any of these assays.
ABHD5 PLIN5 PPI – inhibitors of human ABHD5-perilipin-5 interaction | 360,000 compounds, 0.78% hits | inhibition, % at 4 µM | Split G. princeps luciferase complementation, luminescence, 4 h;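 active means inhibition above the mean inhibition across every tested compound plus 3 SD, cut at about 22% in these data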;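 further: 0% = DMSO only wells and the 100% control is not disclosed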
HKDC1 inh – inhibitors of human hexokinase HKDC1; Q2TB90; recombinant HKDC1, G6PDH/diaphorase resazurin coupled fluorescence; inhibition, % at 20 µM; 340,000 compounds, 0.16% hits;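 active means inhibition above about 35% when tested at 20 µM, limit read from the data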;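 further: plate controls were DMSO wells with enzyme for no effect and DMSO wells lacking enzyme for full effect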
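Material: recombinant HKDC1 hexokinase; Amount: HKDC1 at 5 µg/mL; Medium: Tris pH 8.0 buffer with MgCl2, Tween-20, BSA, BME; Schedule: 90 min reaction incubation at room temperature, dark; Technique: coupled resazurin fluorescence, excitation 525 nm, emission 613 nm.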
PfG6PD inh – PfG6PD (Plasmodium falciparum) enzyme inhibition | PfGluPho enzyme, NADPH resazurin-diaphorase fluorescence | inhibition, % at 20 µM | 350,000 compounds, 0.78% hits | AID 504690;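 active means inhibition reaching at least a set limit at 20 µM in the primary screen, cut at about 59% in these data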;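 further: 0% = DMSO wells with substrate and 100% = DMSO wells lacking glucose-6-phosphate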
Granule exo inh – blocks lytic granule exocytosis. TALL-104 LAMP-1 surface exposure, flow cytometry; cells stimulated with thapsigargin and PMA. inhibition, % at 10 µM. 360,000 compounds, 0.66% hits;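 active means inhibition above about 55%, limit read from the data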
ABHD5-PLIN5 conf – confirmation of human ABHD5-PLIN5 interaction inhibitors | shares compounds with ABHD5 PLIN5 PPI | biochemical ABHD5-PLIN5 interaction, luminescence | inhibition, % at 4 µM | 2,200 compounds, 67% hits; in the data active means inhibition above about 23%;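 further: 0% = DMSO vehicle wells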
HNF4 split-luc – HNF4 split-luciferase signal hit, counter-screen; inhibition, % at 4 µM; shares compounds with ABHD5 PLIN5 PPI; HNF4 dimerization, luminescence, biochemical; 2,200 compounds, 77% hits;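 active means mean inhibition across replicate wells exceeding the computed hit threshold, cut at about 13% in these data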;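 further: light from luciferase halves that rejoin when HNF4 fusion proteins dimerize; 0% = DMSO only wells and the 100% control is not given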
Target sequence (P41235 whole entry, looked up, the tested form may be a part): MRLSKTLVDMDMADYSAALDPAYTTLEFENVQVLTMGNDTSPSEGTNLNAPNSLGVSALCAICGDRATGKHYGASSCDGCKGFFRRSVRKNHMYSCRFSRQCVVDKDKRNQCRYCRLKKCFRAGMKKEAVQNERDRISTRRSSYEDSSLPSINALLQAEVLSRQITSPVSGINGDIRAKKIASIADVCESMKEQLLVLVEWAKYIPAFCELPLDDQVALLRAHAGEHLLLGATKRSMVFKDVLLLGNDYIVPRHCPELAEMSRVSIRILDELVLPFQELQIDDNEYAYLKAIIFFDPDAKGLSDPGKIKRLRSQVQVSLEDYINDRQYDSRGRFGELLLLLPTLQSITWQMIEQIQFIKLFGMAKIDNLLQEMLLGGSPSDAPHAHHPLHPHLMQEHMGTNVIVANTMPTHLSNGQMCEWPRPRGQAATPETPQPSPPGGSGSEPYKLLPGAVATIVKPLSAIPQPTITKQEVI
An asterisk follows results filed as active; . = no result shown.

SMILES	ABHD5 PLIN5 PPI	HKDC1 inh	PfG6PD inh	Granule exo inh	ABHD5-PLIN5 conf	HNF4 split-luc
C(#Cc1ccccc1)C[N+]1(CC#Cc2cccc3ccccc23)CCCC1	27*	9	24	27	11	3
CN(C)CCCN(C(=O)c1ccco1)c1nc2ccc(Br)cc2s1	25*	-1	-1	-1	17	7
CSc1ccc(CN(C)Cc2nc3ccccc3c(=O)[nH]2)cc1	2	-1	-5	-2	.	.
COCc1c(C(=O)NC(C)c2ccc(S(N)(=O)=O)cc2)oc2ccccc12 (stereo not given)	7	-4	15	21	.	.
Cc1ccc(C)c(CN2C(=O)COc3ccccc32)c1	-7	-4	-1	-6	.	.
O=C(/C=C/c1ccncc1)c1ccc2c(c1)OCCO2	60*	1	7	3	78*	74*
CSc1ccc(/C=C/C(=O)c2ccc(NC(=O)Cc3ccccc3)cc2)cc1	2	-2	0	-2	.	.
COc1ccc(C(C(=O)NC(C)(C)C)n2c(=O)c(-c3ccccc3)nc3ccccc32)cc1 (stereo not given)	-1	.	.	1	.	.
O=C(O)COc1ccccc1/C=C1\C(=O)Nc2ccc(Br)cc21	34*	3	-13	0	42*	44*
COc1ccc(-n2c(N)c(C(=O)NCc3ccco3)c3nc4ccccc4nc32)cc1	33*	10	30	-2	31*	32*
O=C1/C(=C/c2ccccc2)CCc2ccc(Cl)nc21	76*	21	17	-6	91*	74*
C=C1C(=O)[C@]23C[C@H]1CC[C@H]2[C@]1(C)[C@@H](OC(C)=O)CC[C@@](C)(C(=O)OC)[C@H]1C[C@@H]3OC(C)=O	56*	.	.	3	71*	98*
O=S(=O)(c1ccc(F)cc1)N1CN(Cc2ccco2)c2nc3ccccc3nc21	24*	-1	29	-2	28*	23*
COCCCN1CN(S(=O)(=O)c2ccc(C)cc2C)c2nc3ccccc3nc21	28*	-5	2	-4	12	15*
CCNC(=O)COc1ccc(/C=C2\COc3ccccc3C2=O)cc1OC	56*	5	-8	-3	81*	81*
CC1(C)CC1C(=O)Nc1ccc([N+](=O)[O-])cc1Br (stereo not given)	-1	-4	-9	0	.	.
CCCCCCCCN1C(=O)[C@H](CC(=O)NCCCOCCCC)C[C@@]2(C(=O)OC)CCCCC=C12	-5	.	.	18	.	.
COC(=O)c1cccc(CN2C(=O)C(C)Sc3ccc(C(C)=O)cc32)c1 (stereo not given)	3	.	.	11	.	.
CCN=c1scc(C)n1/N=C/c1cc(Br)c(O)c(Br)c1	3	1	3	1	.	.
Cc1ccc(C(=O)OCc2nc3ccsc3c(=O)[nH]2)o1	5	-7	-5	2	.	.
CCOC(CN=c1nc(N(C)C)ss1)OCC	81*	-28	52	12	78*	101*
C=C1CC(C(=O)N/N=C/c2ccccc2)C1	-4	-9	-1	3	.	.
CCCOc1ccc(C(=O)Nc2cc(S(=O)(=O)N3CCOCC3)ccc2N2CCN(CC)CC2)cc1OC	7	-10	-1	2	.	.
COc1cccc(C=NNC(=O)CCCC(=O)NN=Cc2cccc(OC)c2)c1	-6	-4	14	-2	.	.
Cc1nnc(Sc2cc(NCCCO)c([N+](=O)[O-])c3nonc23)s1	27*	22	77*	11	49*	111*
SMILES	ABHD5 PLIN5 PPI	HKDC1 inh	PfG6PD inh	Granule exo inh	ABHD5-PLIN5 conf	HNF4 split-luc
O=S(=O)(/C(=C\c1ccc(C(F)(F)F)cc1)c1nc2ccccc2[nH]1)c1ccccc1	86*	8	24	70*	101*	96*
CC(=O)OC1CC2C(C)(C)C(=O)C=CC2(C)C2CCC3(C)C(c4ccoc4)OC(=O)C4OC43C12C (stereo not given)	24*	.	.	-1	42*	34*
O=C1C(=Cc2ccccn2)CCc2ccccc21	25*	.	23	0	60*	46*
CN(C(=O)c1ccc(Br)o1)C1CCCCC1	-5	-1	12	31	.	.
CN1C(=S)N(c2cccnc2)C(=O)/C1=C\c1ccc(N(C)C)cc1	2	-1	18	0	.	.
CCC(C)NCCOCCOc1ccc(Cl)c2ccccc12 (stereo not given)	30*	0	-4	11	15	1
Cc1ccc(N(C)C(=O)CN(C)S(=O)(=O)c2ccc3c(c2)n(C)c(=O)c(=O)n3C)cc1	-3	-3	3	-1	.	.
CC1(C)Cc2c(sc3nc(-c4ccccc4)n(N)c(=O)c23)CO1	1	-4	0	-7	.	.
Cc1cccc2sc(N(CCCN(C)C)C(=O)CCc3ccccc3)nc12	26*	17	-11	18	20	6
COCc1c(C(=O)OCc2nc3ccsc3c(=O)[nH]2)oc2ccccc12	-3	9	-11	2	.	.
Clc1ccc(OCCOCCNCc2ccccc2)cc1Cl	1	5	8	52	.	.
Oc1ccccc1-c1cc(-c2ccco2)[nH]n1	27*	-2	26	5	14	14*
O=C(NC1CCCC1)C(c1ccccc1)N(C(=O)c1csnn1)c1ccccc1F (stereo not given)	-1	3	-5	-6	.	.
Cc1ccc(C)c(NS(=O)(=O)c2c(C)nn(C)c2C)c1	5	-5	1	-2	.	.
Cc1ccc(S(=O)(=O)N2CCCCC2)cc1NC(=O)Cn1ncc(Cl)c(Cl)c1=O	26*	16	0	-8	23*	14*
O=C(/C=C/c1cccnc1)c1cccc(O)c1	63*	12	-1	-2	81*	90*
O=C(NCCc1ccccc1F)C1CCCN(c2nc3ccccc3s2)C1 (stereo not given)	-6	5	6	13	.	.
O=C(c1ccc(-c2ccc([N+](=O)[O-])cc2)o1)N1CCCCCCC1	39*	16	49	-1	42*	33*
COc1cc(C(=O)NNC(=O)c2ccccc2Br)ccc1OCC(=O)N1CCOCC1	9	4	5	-4	.	.
CSc1ccc(CN(C)CC(=O)Nc2ccc(NC(C)=O)cc2)cc1	102*	2	-15	1	6	4

Screens (PubChem)
